S100A4 MyoIIA: blocks human S100A4 binding to myosin IIA peptide. S100A4/TAMRA-MyoIIA peptide fluorescence polarization. inhibition, % at 10.7 µM. P26447. hit rate 0.14% among 360,000;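 active = mean inhibition of at least 70% across replicates, with every replicate also reaching that level; inconclusive = mean inhibition reaches 70% but some replicates fall short; inactive = mean inhibition below 70%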
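Material: S100A4 monomer (human). Medium: Calcium-containing HEPES buffer, pH 7.2. Probe or stimulus: labelled myosin peptide probe, 5 nM. Compound dosing: one concentration per compound. Timing: polarization read 5 min after assay mix addition, stable 5–60 min. Benchmarks: DMSO as neutral control, TFP as positive control.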
E-selectin induc: E-selectin induction on HUVECs. AID 686992. hit rate 0.37% among 260,000. HUVEC E-selectin immunofluorescence imaging; normalized: neutral wells 0, TNF-alpha wells 100. activation, % at 7.58 µM;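 active = mean E-selectin-positive cell signal at least 10% of the positive control, reached in at least 60% of replicates, without over 20% cell loss; inconclusive = no rule given, readout overlaps actives, possibly toxicity-flagged; inactive = the rest, including those meeting only one limit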
Target sequence (P16581 whole entry, looked up): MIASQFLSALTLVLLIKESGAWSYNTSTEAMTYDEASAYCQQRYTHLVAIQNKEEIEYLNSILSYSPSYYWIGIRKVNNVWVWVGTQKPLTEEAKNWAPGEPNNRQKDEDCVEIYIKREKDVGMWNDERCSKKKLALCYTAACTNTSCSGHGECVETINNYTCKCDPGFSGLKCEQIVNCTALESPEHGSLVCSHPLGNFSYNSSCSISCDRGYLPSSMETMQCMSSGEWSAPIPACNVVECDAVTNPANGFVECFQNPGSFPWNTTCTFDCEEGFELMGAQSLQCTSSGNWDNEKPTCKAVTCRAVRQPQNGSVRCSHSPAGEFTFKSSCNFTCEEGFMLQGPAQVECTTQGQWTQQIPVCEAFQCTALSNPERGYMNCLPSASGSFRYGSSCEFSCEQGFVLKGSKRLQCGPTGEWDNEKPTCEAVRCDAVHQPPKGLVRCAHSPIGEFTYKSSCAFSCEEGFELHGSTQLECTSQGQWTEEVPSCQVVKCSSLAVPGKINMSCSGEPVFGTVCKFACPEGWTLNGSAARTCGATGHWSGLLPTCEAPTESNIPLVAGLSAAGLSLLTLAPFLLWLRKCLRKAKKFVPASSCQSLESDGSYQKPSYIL
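System: HUVEC / Compound: single concentration / Signal: immunofluorescence imaging / Read-out: percent E-selectin-positive cells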
FGF22 binding: shifts melting point of recombinant human FGF22; Q9HCT0; activity (Tm shift, normalised), % at 9.99 µM; recombinant FGF22 thermal shift, SYPRO orange fluorescence; percent of sucrose octasulfate shift, DMSO zero; hit rate 1.5% among 340,000;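 active = mean Tm shift, scaled 0 neutral to 100 positive control, at about 1.3% or above, every replicate too, limit read from the data; inconclusive = no clear call, values can overlap the other calls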
CFTR F508del cor: correctors of CFTR F508del function in bronchial epithelial cells; AID 720511; hit rate 0.36% among 350,000; CFBE cells, YFP halide quenching; stimulated with forskolin plus potentiator P3; % fluorescence drop versus neutral controls; activity (quench increase), % at 7.58 µM;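 active = mean added fluorescence quench of at least 8% versus neutral control, with both replicates also reaching 8%; inconclusive = only one of the mean or replicate conditions met; inactive = mean below 8% and not both replicates reaching 8%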;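 also: cells transiently co-express mutant CFTR-F508del with the halide-sensitive YFP; corrector assay measuring rescue of mutant channel to the surface after 24 h compound exposure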
Env fusion inh: inhibitors of HIV Env-mediated cell fusion; HeLa-JRFL Env/CEM21 cell fusion, luciferase; inhibition, % at 12.3 µM; hit rate 1.1% among 360,000; AID 651610;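 active = mean replicate inhibition score of at least 50 and every replicate individually at or above 50; inconclusive = only one of the two criteria met; inactive = mean below 50 and not all replicates reaching 50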
Hits are given with their value; – = inactive; ? = inconclusive; · = no result given; [ ] = another dose, or the depositor's remark. This is a sample that favours compounds with a hit; in the whole collection about 2.7% have one here.

SMILES	S100A4 MyoIIA	E-selectin induc	FGF22 binding	CFTR F508del cor	Env fusion inh
Cc1ccc(CSCC(=O)NCc2cccnc2)cc1	–	·	–	·	–
O=C(CCCc1nc(-c2ccccc2Cl)no1)NC1CCCC1	–	–	–	–	65.6
CC(C)c1cn(CC[C@@H]2CC[C@@H](NC(=O)C3CCCCC3)[C@H](CO)O2)nn1	–	–	–	–	–
O=C(C[C@@H]1C[C@@H]2c3cc(NC(=O)c4cccnc4)ccc3O[C@@H]2[C@H](CO)O1)NCc1cccc(F)c1	–	–	–	–	–
Oc1ccc2ccccc2c1C=NNc1ccccn1	–	–	–	9.7	–
Cc1ccc(-c2cnc3c(c2)C(=O)N([C@@H](C)CO)C[C@@H](C)[C@@H](CN(C)C(=O)c2cccc(F)c2)O3)cc1	–	–	–	–	–
COc1ccc(C#Cc2ccc([C@H]3[C@H]4CN(C(=O)Nc5ccccc5)CCCCN4[C@H]3CO)cc2)cc1	119.1	–	–	–	·
CN(C)C(=O)c1ccc(NC(=O)c2ccc(-c3ccc(Cl)cc3)o2)cc1	–	–	1.8	–	–
COc1ccc(NC(=O)N(C)C[C@H]2OCCCC[C@@H](C)Oc3ccc(NC(=O)C4CCCCC4)cc3C(=O)N([C@@H](C)CO)C[C@@H]2C)cc1	–	–	–	–	–
CCc1n[nH]c(=S)n1N=C1CCC(C)CC1 (stereo not given)	–	–	43	–	–
COc1ccc(NC(=O)C2CCCN2S(=O)(=O)c2ccc3c(c2)CCC(=O)N3)cc1 (stereo not given)	–	–	·	–	–
COc1cc(C(=O)Nc2nc3ccc(S(C)(=O)=O)cc3s2)cc(OC)c1C	–	–	–	–	–
COc1ccc(C(=O)Cc2ccccc2C(=O)O)cc1	–	–	–	–	–
COc1ccc(OC)c(Nc2nc(-c3sc(NC(=O)C(C)(C)C)nc3C)cs2)c1	–	·	–	8.0	–
Cc1ccc(S(=O)(=O)N[C@@H]2CC[C@H](CC(=O)N3CCC(Cc4ccccc4)CC3)O[C@H]2CO)cc1	–	–	–	–	–
CCOc1ccc2[nH]c(=O)c(CN(CCCN3CCOCC3)Cc3nnnn3Cc3ccc(OC)cc3)cc2c1	–	·	43.1	–	–
Cc1noc(C)c1S(=O)(=O)Nc1ccc2c(c1)C(=O)N([C@@H](C)CO)C[C@@H](C)[C@H](CN(C)C(=O)Nc1ccccc1)OCCCC[C@@H](C)O2	–	–	–	–	–
O=C(COc1cccnc1[N+](=O)[O-])NCc1cccs1	–	–	–	–	–
O=C(C[C@@H]1CC[C@@H]2[C@H](COC[C@@H](O)CN2CCC(F)(F)F)O1)N1CCC(Cc2ccccc2)CC1	–	–	–	–	–
CC(=O)NC(c1ccc(C(C)C)cc1)c1ccc2cccnc2c1O (stereo not given)	–	–	–	8.9	–
O=C(Nc1cccc(S(=O)(=O)N2CCOCC2)c1)[C@@H]1CCCN1S(=O)(=O)c1ccc(Cl)cc1	·	–	·	·	62
COC1OC2COC(c3ccccc3)OC2C(NC(C)=O)C1OC(C)=O (stereo not given)	–	–	45	–	–
O=C(C[C@H]1C[C@H]2c3cc(NC(=O)NC4CCCC4)ccc3O[C@H]2[C@@H](CO)O1)NCc1cc(F)ccc1F	·	–	–	–	–
C[C@H]1CN([C@@H](C)CO)C(=O)Cc2cc(N(C)C)ccc2O[C@@H]1CN(C)Cc1ccc(Oc2ccccc2)cc1	–	–	–	–	–
O=c1c([N+](=O)[O-])c(NCCN2CCCCCC2)c2ccccc2n1-c1ccccc1	–	·	43	–	–
SMILES	S100A4 MyoIIA	E-selectin induc	FGF22 binding	CFTR F508del cor	Env fusion inh
COc1cc(/C=C2\C(=N)N3N=C(S(C)(=O)=O)SC3=NC2=O)cc(OC)c1OCCOc1ccc(C)cc1	–	–	1.7	–	–
C/C=C/c1ccc2c(c1)O[C@@H](CN(C)C(=O)Nc1ccc(C(F)(F)F)cc1)[C@@H](C)CN([C@H](C)CO)S2(=O)=O	–	–	1.4	–	–
CN1c2ccc(C3=CCCCC3)cc2[C@@H]2[C@@H](CCN2C(=O)NC2CCCCC2)[C@H]1CO	·	–	–	–	·
CCN(C(=O)COC(=O)c1cc2c(s1)CCCC2)c1c(N)n(Cc2ccccc2)c(=O)[nH]c1=O	–	–	–	15.1	·
OC(C1=CC(=Cc2ccncc2)c2ccccc21)c1ccncc1 (stereo not given)	–	–	43.2	–	–
C[C@H]1CCCCO[C@H](CN(C)C(=O)Nc2cccc3ccccc23)[C@@H](C)CN([C@@H](C)CO)C(=O)c2cc(NS(=O)(=O)c3ccc(F)cc3)ccc2O1	–	–	·	–	87[16.7 µM]
COc1ccccc1-n1c(C)nnc1SCC(=O)Nc1cc(C)cc(C)c1	·	·	·	·	55.6
O=C(O)C[C@@H]1C[C@@H]2c3cc(NC(=O)Nc4ccc(F)cc4)ccc3O[C@@H]2[C@H](CO)O1	–	–	–	–	·
CCN(CC)C(=O)C(=O)c1cccn1-c1cccc(OC)c1C#N	–	–	45	–	–
C[C@H](CO)N1C[C@H](C)[C@H](CN(C)S(=O)(=O)c2ccc(Cl)cc2)Oc2ccc(NC(=O)Cc3ccccc3)cc2C1=O	–	36	–	–	–
CO[C@H]1CN(C)C(=O)c2ccc(NS(C)(=O)=O)cc2OC[C@H](C)N(C(=O)CC2CC2)C[C@H]1C	–	–	–	–	·
C[C@H](CO)N1C[C@H](C)[C@@H](CN(C)Cc2ccncc2)Oc2ccc(NC(=O)CCN3CCOCC3)cc2C1=O	–	–	–	–	–
Cc1noc(C)c1S(=O)(=O)Nc1ccc2c(c1)CC(=O)N([C@@H](C)CO)C[C@H](C)[C@H](CN(C)S(=O)(=O)c1c(C)noc1C)O2	–	–	–	–	–
CCCc1cn(CC[C@@H]2CC[C@H](NC(=O)C3CCCC3)[C@@H](CO)O2)nn1	–	–	–	–	–
Cc1cccc(NC(=O)/C(C#N)=C\c2ccc(C(=O)O)cc2)c1	–	·	–	–	–
COc1ccc(Cl)cc1NC(=O)CN(C)CC(=O)Nc1ccc(Br)cc1	–	–	–	–	–
Cc1cccc(N2CCN(C(=O)c3ccc4[nH]c(C)c(C)c4c3)CC2)c1C	–	–	–	11	·
NS(=O)(=O)c1ccc(Sc2nc3ccccc3s2)c([N+](=O)[O-])c1	–	·	–	–	73
C[C@@H]1CN([C@H](C)CO)C(=O)c2cc(NS(=O)(=O)c3ccc(F)cc3)ccc2O[C@H]1CN(C)Cc1ccc(C(F)(F)F)cc1	·	–	·	–	72[16.7 µM]
COc1ccc(Cl)cc1NC(=O)CN(C1CCCCC1)S(C)(=O)=O	·	·	·	·	125
O=C1CC(c2ccccc2)CC(O)=C1C=Nc1ccccc1O (stereo not given)	–	–	–	·	–
C[C@H]1CN([C@@H](C)CO)S(=O)(=O)c2ccc(-c3ccc(C(=O)N(C)C)cc3)cc2O[C@@H]1CN(C)C(=O)C1CC1	·	–	·	–	–
CSc1ccc(S(=O)(=O)Nc2ccc(OCC(=O)N3CCOCC3)cc2)cc1	–	–	43.5	–	–
CC(=O)N1CCCCN2[C@H](CO)[C@H](c3ccc(C#Cc4ccccc4F)cc3)[C@H]2C1	–	–	–	–	·
CNC(=O)C[C@H]1CC[C@@H]2[C@@H](COc3ccc(NC(=O)C(C)C)cc3C(=O)N2C)O1	·	–	–	–	–
C[C@@H]1CN([C@@H](C)CO)C(=O)Cc2cc(NC(=O)Nc3cccc4ccccc34)ccc2O[C@@H]1CN(C)Cc1ccncc1	–	·	–	–	–
CC1CCCC(C)N1C(=O)CSc1nnc(COc2cccc3cccnc23)o1 (stereo not given)	–	–	43.2	–	–
